Three substances from paper PMC3003407 (The Journal of Biological Chemistry, 2010) can be followed below.

Test [1] addresses recombinant human N-terminal 70-kDa fibrin- and gelatin-binding fragment of fibronectin (N-9FNI, residues 32-608) (human) (UniProt P02751). Briefly: ITC. In general terms: ITC needs no label: the signal is the heat of the interaction.
In a further test the target is FN (Homo sapiens, UniProt P02751). Briefly: Competition of 0.3 nM b-FUD binding to adsorbed FN. Conditions: 1000 nM competitor. Put shortly:
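Wells coated overnight at 4 °C with 10 μg/ml (40 nM) FN, then blocked with 5% BSA in TBST. 0.3 nM biotinylated FUD was added together with competitor in TBST plus 0.1% BSA for 2 h. Detection used alkaline phosphatase–streptavidin (1:20,000, 1 h), 4-nitrophenyl phosphate (1 mg/ml, TBS pH 9.0) and A405. Triplicates, background-subtracted, expressed relative to b-FUD alone.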

Test [2] concerns the target human plasma fibronectin (human). Briefly: ELISA. A general note: An ELISA detects its analyte on a solid surface through an enzyme-linked reagent.

In general, Kd refers to the constant that tells how readily two partners part at equilibrium. With “functional upstream domain (FUD) of Streptococcus pyogenes F1 adhesin, recombinant, 56 residues with tails (domain or fragment)”, the Kd in test [1] is 5.2 nM.

Turning to “N-^5FNI: Recombinant FN fibrin-binding fragment, residues 32–290”, in the test with FN, the “competition with b-FUD for binding to FN” value is listed as “minor degree”.

With “FUD i29/30 (single alanine inserted between Ile-29 and Asp-30) (domain or fragment)”, the percent competition at 10 μM in test [2] is 20%.
